Assay outcomes: PubChem BioAssay, several laboratories
The list is not random: actives were taken first. Their share in the collection is about 1.7%.
Neddyl block: inhibitors of human cullin neddylation; P61081+Q13564; inhibition, % at 25 µM; TR-FRET cullin neddylation, biochemical; 0.58% of 360,000 active; in the data active = inhibition above about 36%
Target sequence (P61081 whole entry, looked up): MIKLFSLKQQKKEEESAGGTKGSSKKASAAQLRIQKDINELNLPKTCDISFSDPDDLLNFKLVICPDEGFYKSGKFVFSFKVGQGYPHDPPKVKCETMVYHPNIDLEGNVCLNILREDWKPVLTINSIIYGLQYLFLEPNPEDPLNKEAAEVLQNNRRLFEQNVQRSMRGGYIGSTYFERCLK
Target sequence (Q13564 whole entry, looked up): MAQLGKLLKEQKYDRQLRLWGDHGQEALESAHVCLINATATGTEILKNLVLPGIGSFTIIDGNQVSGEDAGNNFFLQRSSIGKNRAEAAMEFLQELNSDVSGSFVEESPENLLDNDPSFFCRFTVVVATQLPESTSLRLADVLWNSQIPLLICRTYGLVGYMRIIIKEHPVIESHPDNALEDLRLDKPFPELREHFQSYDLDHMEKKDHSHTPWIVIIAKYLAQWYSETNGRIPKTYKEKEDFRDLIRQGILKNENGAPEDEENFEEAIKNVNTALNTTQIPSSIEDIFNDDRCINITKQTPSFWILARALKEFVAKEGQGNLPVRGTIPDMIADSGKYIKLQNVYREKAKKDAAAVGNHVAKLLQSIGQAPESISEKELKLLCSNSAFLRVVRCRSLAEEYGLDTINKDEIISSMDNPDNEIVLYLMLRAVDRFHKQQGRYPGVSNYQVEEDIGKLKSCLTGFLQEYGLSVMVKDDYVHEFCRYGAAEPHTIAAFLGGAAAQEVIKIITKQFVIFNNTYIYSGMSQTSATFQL
Arrestin-AP2 inh: blocks beta-arrestin peptide binding to AP2 adaptin; FITC-arrestin peptide / GST-AP2 beads, flow cytometry; AP2 beta2 appendage carries R879A mutation; inhibition, % at 10 µM; 0.31% of 340,000 active;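 active = inhibition above a set limit, near 3 SD of compounds lacking own fluorescence, cut at about 54% in these data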;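 note: plate controls were DMSO wells for no effect and 5 µM unlabelled arrestin peptide for full effect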
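Material – GST-tagged AP2 beta2-adaptin appendage (R879A) on 4 µm glutathione beads · Probe or stimulus – fluorescein-tagged arrestin peptide at 50 nM final · Timing – 12 min plus 1 h, RT · Detection – bead flow cytometry, FITC channel · Read-out basis – inhibition as reduced fluorescein signal on beads, percent · Medium – PBS plus Tween 20 (0.05%) and BSA (0.1%)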
Efflux pump inh: inhibitors of Candida antifungal efflux pumps expressed in yeast; 0.44% of 330,000 active; S. cerevisiae Candida pump triplex, Nile Red efflux; inhibition, % at 10 µM;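 active = plate passing quality check with inhibition over a set limit, or well fluorescence over plate mean plus 4 SD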;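 note: Nile Red retained in pooled yeast measured as flow cytometry median fluorescence; 0% = buffer negative control and 100% = Enniatin B positive control; higher means more Nile Red kept so more efflux inhibition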
Pemphigus Ab inh: human desmoglein-3 autoantibody binding inhibition | P32926 | DSG3-coupled beads, scFv-anti-DSG3-GFP binding, flow cytometry; hits give low values | binding (percent of control), % at 10 µM | 0.48% of 310,000 active;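 active = binding more than 3 SD below its plate's average and above zero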;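 note: hits lower antibody fragment binding to DSG3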
Cmpd fluor yeast: counter-screen for efflux pump inhibitors: compound fluorescence; S. cerevisiae AD/pABC3, flow cytometry; fluorescence ratio to DMSO, % at 10 µM; 4% of 1,700 active; shares compounds with Efflux pump inh;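 active = fluorescence ratio to DMSO above its plate's cutoff, the plate mean ratio plus 5 SD, cut at about 210% in these data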;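 note: unstained yeast with no Nile Red so the signal is compound autofluorescence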
Mdr1 pump inh: blocks the Candida albicans Mdr1 efflux pump in yeast; shares compounds with Efflux pump inh; S. cerevisiae AD/CaMDR1, Nile Red efflux, flow cytometry; inhibition, % at 10 µM; 1% of 1,700 active; AID 588518; in the data active = inhibition above about 26%;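 note: 0% = DMSO vehicle and 100% = reference inhibitor; higher means more Nile Red retained so more efflux inhibition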
CaCdr2 efflux inh: inhibitors of Candida albicans Cdr2 efflux pump | shares compounds with Efflux pump inh | S. cerevisiae AD/CaCDR2, Nile Red retention, flow cytometry | Nile Red retention ratio vs DMSO, % at 10 µM | 4% of 1,700 active | AID 588520; in the data active = Nile Red retention ratio vs DMSO above about 190%;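 note: higher ratio means more blocking of Cdr2 efflux of the dye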
CaCdr1 efflux inh: Candida Cdr1 efflux pump inhibition | shares compounds with Efflux pump inh | S. cerevisiae AD/CaCDR1, Nile Red efflux, flow cytometry | inhibition, % at 10 µM | 1% of 1,700 active;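 active = inhibition above the screen-wide mean plus twice its standard deviation, cut at about 32% in these data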
Numbers without * were called inactive; . = not tested or not shown; + = active, no number.

SMILES	Neddyl block	Arrestin-AP2 inh	Efflux pump inh	Pemphigus Ab inh	Cmpd fluor yeast	Mdr1 pump inh	CaCdr2 efflux inh	CaCdr1 efflux inh
O=C(NNC(=O)c1cccc(S(=O)(=O)Nc2ccccc2F)c1)c1ccncc1	-1	.	.	99	.	.	.	.
CN(C(=O)c1cccc(NC(=O)Cc2cccc(NC(=O)C3CCCN(C(=O)C4CCCCC4)C3)c2)c1)C1CC1 (centres undefined)	5	30	.	106	.	.	.	.
O=C(COC(=O)CSc1ccc2ccccc2c1)NC1CCCC1	-24	-10	25*	107	115	0	108	0
CCOC(=O)C1=C(COC(=O)c2cccs2)NC(=O)NC1C (centres undefined)	5	7	0	98	.	.	.	.
CN(C(=O)c1ccc(NC(=O)C2CCCN(C(=O)OC(C)(C)C)C2)cc1)C1CCCCC1 (centres undefined)	-22	-6	0	99	.	.	.	.
COCCn1c(SCC(=O)N2CCCC2)nnc1-c1ccoc1C	-1	-4	0	101	.	.	.	.
O=C(COC(=O)c1ccccn1)c1ccc([N+](=O)[O-])cc1	-37	-12	5	111	.	.	.	.
Cc1ccc(-c2cc(-c3ccc(C)o3)nc(N)c2C#N)cc1	33	13	0	100	.	.	.	.
COc1ccc(NC(=O)C2C3C=CC(C3)C2C(=O)O)cc1 (centres undefined)	-3	-18	0	88	.	.	.	.
Cc1cc(NC(=O)CCC(=O)N(Cc2ccco2)C(C(=O)NC2CCCCC2)c2ccccc2)no1 (centres undefined)	-3	-3	0	106	104	0	119	0
CN1C/C(=C\c2ccc(N3CCOCC3)cc2)C(=O)/C(=C/c2ccc(N3CCOCC3)cc2)C1	7	-7	0.8*	136	99	0	114	0
N#CCCn1cc(/C=N/O)c(-c2ccc(Cl)cc2)n1	-8	14	6.7*	98	104	0	103	0
Cc1occc1C(=O)NNC(=O)c1ccccc1F	-1	8	1.1*	111	105	0	104	0
O=C(c1nc2ccccn2c1CN1CCCC(O)C1)N1CCN(C2CCCCC2)CC1 (centres undefined)	29	1	0	101	.	.	.	.
CCC1CN(C(=O)Nc2cccc(C)c2)c2cc(C)ccc2O1 (centres undefined)	-1	-1	0	101	.	.	.	.
O=C(Nc1ccc(F)cc1)C(c1cc2ccccc2o1)N1CCN(c2cccc(C(F)(F)F)n2)CC1 (centres undefined)	22	.	.	.	.	.	.	.
CC(C)CN(C(=O)COC(=O)/C=C/c1ccc(Cl)c(Cl)c1)c1c(N)n(Cc2ccccc2)c(=O)[nH]c1=O	5	4	.	100	.	.	.	.
Cc1ocnc1C(=O)Nc1ccc(Cl)cc1	16	-9	9.8*	104	101	0	106	0
OCCN1CCN(CC/C=C2/c3ccccc3Sc3ccc(C(F)(F)F)cc32)CC1	-4	-2	0	107	110	0	112	0
CCN(CC)c1ccc(/C=C/c2ccc3ccc(OC)cc3[n+]2CC)cc1	-11	-26	16*	119	+	11	155	9
O=C1NC[C@H](CCCCN2C[C@H](Cc3ccccc3)N(Cc3ccccc3)C(=O)C2=O)N(CCC2CCCCC2)C1=O	6	.	.	.	.	.	.	.
CCOc1ccc(CCNC(=O)CN(C)S(=O)(=O)c2cccc3nsnc23)cc1OCC	-19	-6	0	111	.	.	.	.
COc1ccc(-c2ccc3c(c2)S(=O)(=O)c2cccc(C(=O)NC4CC4)c2C3=O)cc1OC	-22	4	0	95	.	.	.	.
CN(CC(=O)Nc1ccccc1Br)C(=O)COc1ccc2ccccc2c1	6	-3	0	.	.	.	.	.
CCN(Cc1ccccc1)C(c1ccncc1)c1nnnn1C(C)(C)C (centres undefined)	-6	-11	0.4*	101	102	0	107	0
SMILES	Neddyl block	Arrestin-AP2 inh	Efflux pump inh	Pemphigus Ab inh	Cmpd fluor yeast	Mdr1 pump inh	CaCdr2 efflux inh	CaCdr1 efflux inh
Cc1ccccc1S(=O)(=O)NC(=O)C1(C)CCN1C(=O)c1c(C)noc1C (centres undefined)	-1	.	.	.	.	.	.	.
COc1cc(-c2cc(C(=O)Nc3ccc(O)cc3)c3ccccc3n2)cc(OC)c1OC	4	6	0	96	102	0	98	0
COc1ccc(/C=N\Nc2ccccn2)c(OC)c1	10	-7	0	102	.	.	.	.
COCCn1c(=S)[nH]c2sc3c(c2c1=O)CCCC3	-24	0	1.1*	98	87	0	89	0
Cc1c(/C=N/NC(=O)c2cc(Br)ccc2O)c(=O)n(C)c(=O)n1C	-1	-22	0.5*	110	105	1	102	0
COc1ccc(Cl)cc1C(=O)O/N=C(\N)c1ccc(Cl)cc1	-3	-4	6.5*	100	113	0	110	0
CCOP(=O)(Cc1ccc(C(C)(C)CC(C)=O)o1)OCC	2	0	0	110	.	.	.	.
Cc1ccc(CNC(=O)CCc2c(C)nn(-c3ccc(N4CCOCC4)nn3)c2C)cc1	2	-1	2.0*	103	100	0	112	0
O=C(C1CCCO1)N1CCN(S(=O)(=O)c2ccccc2)CC1 (centres undefined)	5	-3	5.9*	104	94	0	76	0
COc1cc(N)c(Br)cc1C(=O)O	-6	-7	0.7*	100	92	0	93	0
COc1cc2c(cc1O)CCN(C(=O)c1ccco1)C2C (centres undefined)	6	3	1.2*	.	97	0	110	0
O=C(CN1C(=O)CC(c2ccco2)Sc2ccccc21)Nc1ccc2c(c1)OCCO2 (centres undefined)	-7	0	0.7*	103	101	0	96	0
CCn1c(SCC(=O)Nc2ncc(C(F)(F)F)cc2Cl)nnc1-c1cccc(C)c1	11	-6	0	93	.	.	.	.
O=C1C(Cl)=C(Nc2ccc3cn[nH]c3c2)C(=O)c2ccccc21	-22	16	0.7*	99	97	0	135	0
COc1ccc2cc(C(C)C(=O)Nc3cccc(S(=O)(=O)N(C)C)c3)ccc2c1 (centres undefined)	6	17	3.2*	94	100	0	94	0
C[C@H]1CN(S(=O)C(C)(C)C)[C@@H](CCO)/C1=C\c1ccccc1 (some centres undefined)	4	0	.	95	.	.	.	.
CC(C)C(=O)Nc1ccc(C(=O)CSc2nnc(C3CC3)n2C2CC2)cc1	9	36	0	103	.	.	.	.
OC1CCCN(Cc2ccc3ccc4cccc5ccc2c3c45)C1 (centres undefined)	10	34	0	100	.	.	.	.
CC(=O)N(C)c1ccc(NC(=S)NC(=O)/C=C/c2ccco2)cc1	-31	4	0.6*	95	106	0	98	0
O=C(CN1C(=O)CCSc2ccccc21)Nc1ccc(F)cc1	-9	5	0	106	99	0	98	0
